Laboratory results taken from ChEMBL document CHEMBL4041550, “Structure-Activity Relationship Study of QL47: A Broad-Spectrum Antiviral Agent” (ACS Med Chem Lett, 2017).

Columns and labels:
[1] = target: T1, Discoidin domain-containing receptor 2 (Homo sapiens, UniProt Q16832); assay: Inhibition of GST-tagged human DDR2 cytoplasmic domain (427 to 855 residues) expressed in baculovirus expression system by LanthaScreen assay
T1 sequence (Q16832 whole entry): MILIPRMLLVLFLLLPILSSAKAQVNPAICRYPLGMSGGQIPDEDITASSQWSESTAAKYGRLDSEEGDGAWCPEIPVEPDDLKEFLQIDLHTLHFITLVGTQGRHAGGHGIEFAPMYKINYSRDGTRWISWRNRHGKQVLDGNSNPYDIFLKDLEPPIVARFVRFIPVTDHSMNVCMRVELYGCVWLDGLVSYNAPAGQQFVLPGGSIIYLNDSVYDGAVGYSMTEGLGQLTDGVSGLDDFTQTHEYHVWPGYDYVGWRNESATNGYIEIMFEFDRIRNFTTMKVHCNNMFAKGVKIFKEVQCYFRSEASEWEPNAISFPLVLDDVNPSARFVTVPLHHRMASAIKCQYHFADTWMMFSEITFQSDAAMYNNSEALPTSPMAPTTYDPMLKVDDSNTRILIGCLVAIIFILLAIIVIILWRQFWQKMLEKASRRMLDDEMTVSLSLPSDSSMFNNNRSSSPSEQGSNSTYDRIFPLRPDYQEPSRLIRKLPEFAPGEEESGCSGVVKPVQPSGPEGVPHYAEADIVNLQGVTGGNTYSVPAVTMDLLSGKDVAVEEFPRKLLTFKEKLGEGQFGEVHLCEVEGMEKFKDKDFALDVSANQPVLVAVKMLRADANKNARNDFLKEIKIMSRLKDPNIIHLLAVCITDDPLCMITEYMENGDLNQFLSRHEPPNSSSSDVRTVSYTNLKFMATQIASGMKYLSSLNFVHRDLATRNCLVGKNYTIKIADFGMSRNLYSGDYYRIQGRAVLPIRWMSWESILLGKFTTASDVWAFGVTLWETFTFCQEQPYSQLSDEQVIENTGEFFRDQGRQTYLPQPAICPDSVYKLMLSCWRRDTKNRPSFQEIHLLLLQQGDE
Summary of the method: (§1)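 IC50 against DDR1 and DDR2 determined with LanthaScreen binding assays.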

dengue virus type 2 [2] = assay: Antiviral activity against Dengue virus serotype 2 strain New Guinea C infected in HuH7 cells assessed as reduction in log-fold change by measuring focus forming unit at 10 uM measured at 24 hrs post infection by focus forming assay relative to control; format: functional, Thailand/NGS-C/1944
Summary of the method: (§2)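 DENV2-infected Huh7 cells treated with compound at 2 or 10 μM. Infectious virus secreted into culture supernatants at 24 h post-infection/treatment was titred by focus-forming assay. Result expressed as log-fold change relative to DMSO treatment.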

dengue virus type 2 [3] = assay: Antiviral activity against Dengue virus serotype 2 strain New Guinea C infected in HuH7 cells measured at 24 hrs post infection by focus forming assay; format: functional; settings: Thailand/NGS-C/1944, Huh-7, 24 h
Summary of the method: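 Huh7 cells infected with DENV2, then treated with a range of compound concentrations. Viral yield measured 24 h later by titration of infectious particles in supernatants; in parallel, cell viability measured. IC90 (1-log10 reduction in infectious progeny) and CC50 derived by non-linear regression. Mean ± SD of experimental duplicates, n ≥ 2 repeats.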

[4] = Half life in Swiss albino mouse at 10 mg/kg, po by LC/MS/MS method; format: ADME, organism-based; settings: in vivo
Summary of the method: (§3)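 Mouse pharmacokinetics after intravenous, oral or intraperitoneal dosing; plasma parameters derived were T1/2, Tmax, Cmax, AUClast, AUCinf, clearance, Vss and oral bioavailability F.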

[5] = target: Epithelial discoidin domain-containing receptor 1 (Homo sapiens, UniProt Q08345); assay: Inhibition of GST-tagged human DDR1 catalytic domain (440 to 876 residues) expressed in baculovirus expression system by LanthaScreen assay; summary of the method: as §1
Chain of Epithelial discoidin domain-containing receptor 1 (Q08345 whole entry, the tested form may be a part): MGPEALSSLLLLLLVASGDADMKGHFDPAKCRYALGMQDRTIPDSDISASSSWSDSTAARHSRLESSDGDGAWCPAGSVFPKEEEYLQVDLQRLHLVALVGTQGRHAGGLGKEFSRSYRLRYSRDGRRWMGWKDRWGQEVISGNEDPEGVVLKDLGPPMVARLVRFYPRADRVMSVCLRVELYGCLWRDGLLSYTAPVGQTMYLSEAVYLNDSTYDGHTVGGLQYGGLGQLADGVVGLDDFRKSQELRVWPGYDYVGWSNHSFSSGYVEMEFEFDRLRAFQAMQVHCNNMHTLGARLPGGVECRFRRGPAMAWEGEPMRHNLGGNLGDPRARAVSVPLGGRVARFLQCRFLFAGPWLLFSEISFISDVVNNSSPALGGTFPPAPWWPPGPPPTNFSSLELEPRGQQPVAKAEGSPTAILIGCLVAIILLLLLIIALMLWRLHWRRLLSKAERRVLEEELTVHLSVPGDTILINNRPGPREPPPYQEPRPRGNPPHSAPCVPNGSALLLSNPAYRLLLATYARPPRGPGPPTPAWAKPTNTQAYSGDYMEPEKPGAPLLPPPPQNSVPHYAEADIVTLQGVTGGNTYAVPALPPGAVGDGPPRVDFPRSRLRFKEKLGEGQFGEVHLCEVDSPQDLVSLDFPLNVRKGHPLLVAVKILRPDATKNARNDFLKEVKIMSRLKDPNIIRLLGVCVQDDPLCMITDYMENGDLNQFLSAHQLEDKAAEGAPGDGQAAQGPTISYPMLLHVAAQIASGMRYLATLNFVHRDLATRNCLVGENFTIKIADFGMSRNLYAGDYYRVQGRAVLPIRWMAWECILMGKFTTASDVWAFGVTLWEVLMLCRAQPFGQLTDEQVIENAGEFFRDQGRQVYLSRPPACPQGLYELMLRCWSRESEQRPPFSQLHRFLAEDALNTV

dengue virus type 2 [6] = assay: Antiviral activity against Dengue virus serotype 2 strain New Guinea C infected in HuH7 cells assessed as reduction in log-fold change by measuring focus forming unit at 2 uM measured at 24 hrs post infection by focus forming assay relative to control; format: functional, Thailand/NGS-C/1944; summary of the method: as §2
[7] = AUC (infinity) in Swiss albino mouse at 10 mg/kg, po by LC/MS/MS method; format: ADME, organism-based; parameters: dose 10 mg/kg, route oral, time infinity; settings: in vivo
[8] = Cmax in Swiss albino mouse at 10 mg/kg, ip by LC/MS/MS method; format: ADME, organism-based; parameters: dose 10 mg/kg, route intraperitoneal; settings: in vivo; summary of the method: as §3
dengue virus type 2 [9] = assay: Antiviral activity against Dengue virus serotype 2 replicon harboring GVD mutant infected in HuH7 cells assessed as reduction in viral RNA translation at 10 uM measured at 6 hrs post infection by luciferase reporter gene assay relative to control; format: functional; parameters: scale not given: the % may be the effect or the level left
Summary of the method: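 Huh7 cells transfected with in vitro-transcribed nonreplicative DENV2(GVD) reporter replicon RNA, then treated immediately with compound at 2 or 10 μM. Intracellular firefly luciferase activity read 6 h post-transfection as a measure of RNA translation and expressed relative to DMSO-treated samples. Mean ± SD of experimental duplicates, n = 3 repeats.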

[10] = Oral bioavailability in Swiss albino mouse at 10 mg/kg by LC/MS/MS method; format: ADME, organism-based; settings: in vivo; summary of the method: as §3
[11] = Volume of distribution at steady state in Swiss albino mouse at 2 mg/kg, iv by LC/MS/MS method; format: ADME, organism-based; settings: in vivo, read-out: Vdss; summary of the method: as §3
[12] = AUClast in Swiss albino mouse at 10 mg/kg, ip by LC/MS/MS method; format: ADME, organism-based; parameters: dose 10 mg/kg, route intraperitoneal, time 0 - last; settings: in vivo
[13] = Half life in Swiss albino mouse at 2 mg/kg, iv by LC/MS/MS method; format: ADME, organism-based; settings: in vivo; summary of the method: as §3

In the case of `Cc1ccc(-n2c(=O)ccc3ccc4ccc(-c5cnn(C)c5)cc4c32)cc1NC(=O)/C=C/CN(C)C`, the IC50 [1] is reported as greater than 10 µM, the Activity (dengue virus type 2 [2]) is reported as 4 log10FFU/ml and the IC90 (dengue virus type 2 [3]) is reported as 0.555 µM. For the same compound, the half-life [4] was 1.53 h, the IC50 [5] was 5.02 µM and the Activity (dengue virus type 2 [6]) was 4 log10FFU/ml. For the same compound, the AUC(0-inf) [7] was 118 ng·h/mL, the Cmax [8] was 787 ng/mL and the Activity (dengue virus type 2 [9]) was 95%. For the same compound, the bioavailability [10] was 12%, the Vd [11] was 9.58 L/kg and the AUC(0-t) [12] was 1110 ng·h/mL. It also gave a half-life [13] of 1.07 h.
